Data: ChEMBL document CHEMBL1123267, “Synthesis and radioprotective activity of new cysteamine and cystamine derivatives” (J Med Chem, 1986)

What was measured:
[1] = tested on: Mus musculus; assay: Radioprotective effects in mice when administered i.p. at 50% LD50, 2 hr prior to whole body radiation.; assay type: functional
In short: (§1)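 Mice in groups of 20 were given the compound i.p., dissolved in distilled water. Whole-body irradiation was from a 60Co γ source at 0.65 Gy/min. First dose was the control LD100/30 days (9 Gy males, 9.5 Gy females) or that dose + 2 Gy, then a dose series. Irradiation LD50/30-day was found by the Karber method. DRF = treated LD50/30 ÷ solvent-control LD50/30.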

[2] = tested on: Mus musculus; assay: Radioprotective effects in mice when administered i.p. at 12.5% LD50, 15 min prior to whole body radiation.; assay type: functional; in short: as §1
[3] = tested on: Mus musculus; assay: Radioprotective effects in mice when administered i.p. at 50% LD50, 15 min prior to whole body radiation.; assay type: functional; in short: as §1
[4] = Lethal dose in mice (LD50); assay type: toxicity, organism-based; settings: mouse, in vivo
In short: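 Compounds were dissolved in distilled water and the dose range was set in a preliminary study. Five groups of 10 mice then received different doses within that range. LD50 was derived by Probit analysis.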

[5] = tested on: Mus musculus; assay: Compound was tested for radioprotective activity when injected intraperitoneally with a dose equal to one-eighth of its LD50, 15 min before whole-body irradiation.; assay type: functional; in short: as §1

Compound | DRF [1] | DRF [2] | DRF [3] | LD50 [4] [mg/kg] | DRF [5]
CC(=O)NCCSC(=O)CN.O=C(O)C(F)(F)F | 1 | 1 | 1.2 | 1000 | –
Br.Br.C[C@H](N)C(=O)NCCSSCCNC(=O)[C@@H](C)N | 1 | 1 | 1 | 800 | –
Br.CC(=O)SCCNC(=O)CN | 1 | 1 | 1.4 | 1500 | –
CC(=O)SCCNC(=O)CN.O=C(O)C(F)(F)F | 1 | 1 | 1.4 | 1500 | –
Br.Br.NCC(=O)NCCSSCCNC(=O)CN | 1 | 1 | 1.4 | 1500 | –
Br.Br.NCCC(=O)NCCSSCCNC(=O)CCN | 1 | 1 | 1 | 350 | –
Br.CC(=O)SCCNC(=O)[C@H](C)N | 1.2 | 1 | 1.4 | 1500 | –
NCC(=O)NCCSC(=O)C(Cl)(Cl)Cl.O=C(O)C(F)(F)F | 1 | – | 1.05 | 700 | 1
Br.CC(=O)SCCNC(=O)CCN | 1 | 1 | 1 | 400 | –
CC(=O)SCCN.Cl | 1.05 | 1 | 1.05 | 500 | –
Br.CC(=O)NCCSC(=O)CN | 1 | 1 | 1.1 | 600 | –
Br.CCC(=O)SCCNC(=O)CN | 1 | 1 | 1.2 | 1500 | –
Br.CC(C)(C)C(=O)SCCNC(=O)CN | 1 | 1 | 1.05 | 1200 | –
NCC(=O)NCCSC(=O)CCl.O=C(O)C(F)(F)F | 1 | 1 | 1 | 550 | –
Br.Br.NCCCC(=O)NCCSSCCNC(=O)CCCN | 1 | 1 | 1 | 300 | –
NCC(=O)NCCSC(=O)C(Cl)Cl.O=C(O)C(F)(F)F | 1 | 1 | 1.1 | 800 | –
Br.CC(=O)SCCNC(=O)CCCN | – | 1 | 1.1 | 800 | –
NCC(=O)NCCSSCCNC(=O)CN.O=C(O)C(F)(F)F.O=C(O)C(F)(F)F | 1.1 | 1.2 | 1.55 | 1500 | –
C[C@H](N)C(=O)NCCSSCCNC(=O)[C@@H](C)N.O=C(O)C(F)(F)F.O=C(O)C(F)(F)F | 1.1 | 1 | 1.4 | 1200 | –
CC(=O)SCCNC(=O)[C@H](C)N.O=C(O)C(F)(F)F | 1 | 1 | 1.4 | 1250 | –
NCCCNCCSP(=O)(O)O [AMIFOSTINE] | >1.3 | 1.5 | 2.7 | 950 | –
